Screens from PubChem BioAssay.
ABHD4 inh: ABHD4 inhibitors, primary screen, biochemical, fluorescence polarization, mouse; purified mABHD4, FP-Rh probe fluorescence polarization; inhibition, % at 8.92 µM; hit rate 0.54% among 370,000; AID 720543, 2013;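 active = inhibition exceeding the mean over every tested compound plus 3 SD, cut at about 30% in these data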;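 note: 0% = plate median of compound wells and 100% = S159A mutant with DMSO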
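Assay system: mABHD4 protein; medium: HEPES pH 7.0, NaCl, Pluronic buffer; dosing: 8.92 µM, single dose; schedule: 45 min + 60 min at 25 °C; signal: FP readout, ex 525 nm / em 598 nm; read-out: normalized percent inhibition of probe labeling; repeats: single replicate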
SIAE primary: human SIAE inhibitors, primary screen, biochemical, fluorescence polarization, FP-Rh probe, 1536-well HTS | Sialate O-acetylesterase (Homo sapiens), Q9HAT2 | SIAE FP-Rh probe binding | inhibition, % at 9.66 µM | hit rate 0.69% among 370,000 | AID 1053197, 2014;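 active = inhibition above a cutoff: mean of compounds within the control limits plus 3 SD of those, cut at about 17% in these data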;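 note: 0% = plate median of compound wells and 100% = probe without SIAE protein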
HTRA1 inhibitor: HTRA1 serine protease inhibitors, primary screen, biochemical, fluorescence polarization, HTS; inhibition, % at 5.96 µM; hit rate 0.5% among 340,000; Q92743; recombinant HTRA1, FP-rhodamine activity-based probe; in the data active = inhibition above about 36%;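 note: 0% = enzyme with DMSO and 100% = wells lacking enzyme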
Target sequence (Q92743 whole entry, looked up): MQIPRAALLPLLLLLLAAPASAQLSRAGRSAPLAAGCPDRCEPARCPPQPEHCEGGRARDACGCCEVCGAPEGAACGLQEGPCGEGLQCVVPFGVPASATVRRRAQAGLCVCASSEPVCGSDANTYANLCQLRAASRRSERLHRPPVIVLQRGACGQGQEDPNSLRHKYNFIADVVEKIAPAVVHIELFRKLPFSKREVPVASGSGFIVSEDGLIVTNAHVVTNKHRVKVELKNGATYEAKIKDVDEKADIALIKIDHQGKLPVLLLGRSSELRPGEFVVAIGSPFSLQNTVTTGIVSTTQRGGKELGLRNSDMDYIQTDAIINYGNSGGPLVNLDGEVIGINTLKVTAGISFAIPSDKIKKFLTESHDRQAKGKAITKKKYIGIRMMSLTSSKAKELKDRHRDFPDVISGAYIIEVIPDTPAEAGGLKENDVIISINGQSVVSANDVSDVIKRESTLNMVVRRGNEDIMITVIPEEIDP
TCR-CD3 inh: inhibitors of human TCR-CD3 interaction, primary screen, biochemical, fluorescence, TAMRA-labeled TCR probe | T-cell receptor (TCR) | hit rate 0.37% among 360,000 | inhibition, % at 9.4 µM; in the data active = inhibition above about 19%;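 note: recombinant mutant TCR 2C K166C tagged with TAMRA read by polarization; 0% = receptor in buffer alone and 100% = receptor with positive control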
PRMT1 inh: PRMT1 methyltransferase inhibitors, primary screen, biochemical, fluorescence polarization | Protein arginine N-methyltransferase 1 (Homo sapiens), Q99873 | recombinant PRMT1, activity-based probe fluorescence polarization | inhibition, % at 2.79 µM | hit rate 1.3% among 370,000;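 active = inhibition above about 21% made by adding two undisclosed values, limit read from the data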
* = called active by the depositor; nt = not tested or not shown. Rows were chosen to be rich in hits. Some 2.5% of all compounds tested hit in one or more screens of this group.

SMILES | ABHD4 inh | SIAE primary | HTRA1 inhibitor | TCR-CD3 inh | PRMT1 inh
O=C1CC(N2CCN(c3ccccc3Cl)CC2)C(=O)N1c1ccccc1 (stereo not given) | 0 | 3 | -7 | -1 | 24*
Cc1ccc(S(=O)(=O)c2ccc([N+](=O)[O-])o2)cc1 | -1 | 3 | 2 | -6 | 76*
COc1ccc(CNC(=O)CSc2nc(SC)ns2)cc1 | 6 | 1 | 0 | 6 | 0
O=C(CSc1n[nH]c(-c2cccnc2)n1)Nc1ccc(Br)cc1 | -21 | -3 | 6 | -3 | -4
Cc1ccc(NC(=O)C2CCCN(c3nnc(-n4cccc4)s3)C2)c(C)c1 (stereo not given) | -2 | -4 | nt | nt | 1
COc1ccc(F)cc1S(=O)(=O)N1CCc2ccccc2C1 | 5 | 5 | -2 | 1 | -1
COC(=O)C1=C(C)N(CCCC(=O)O)C(=O)NC1c1cc2c(cc1[N+](=O)[O-])OCO2 (stereo not given) | 17 | 8 | 3 | -1 | 27*
Cc1nn(Cc2ccc(C(=O)NC(C)(C)C)o2)c(C)c1Br | -2 | 8 | -3 | 0 | 24*
O=[N+]([O-])c1ccccc1S(=O)(=O)Nc1ccc(S(=O)(=O)Nc2nccs2)cc1 | 1 | 1 | -2 | 2 | 2
CCN1C(=O)C(C(=O)c2ccccc2)SC1=S (stereo not given) | nt | nt | -3 | nt | nt
CCc1ccccc1N(CC(=O)N1CCc2ccccc2C1)S(C)(=O)=O | 2 | -9 | 8 | -8 | 6
CCc1ccc2c(c1)C1(NN=C(c3cccc4ccccc34)S1)C(=O)N2 (stereo not given) | 29 | 5 | 55* | -2 | 9
COc1ccc(-n2c(CN3CCN(c4ccccn4)CC3)nc3ccc([N+](=O)[O-])cc3c2=O)c(OC)c1 | 10 | 1 | 1 | -2 | 0
Cc1cccc(C)c1NC(=O)CSCC(=O)O | 0 | -1 | 4 | 1 | 3
COC(=O)c1nn(-c2ccc(Cl)cc2)c(=O)cc1Sc1ccccn1 | -2 | -2 | 4 | 4 | 0
O=C(CCN1CCCCC1)c1ccc2c(c1)OCCO2 | 6 | 2 | -1 | -2 | 24*
COc1ccc(/C=N/NC(=O)c2cc3cc(OC)c(OC)cc3[nH]2)cc1 | 23 | 5 | 7 | 2 | -1
CCOC(=O)C1CCN(C(=O)Nc2ccc3nc(-c4ccco4)c(-c4ccco4)nc3c2)CC1 | nt | nt | 45* | nt | nt
C[C@@H]1CN([C@@H](C)CO)C(=O)CCCn2cc(nn2)CO[C@H]1CN(C)C(=O)Nc1ccc2c(c1)OCCO2 | 6 | -3 | nt | 0 | 0
NC(CCC(=O)NC(CS)C(=O)NCC(=O)O)C(=O)O (stereo not given) | 5 | 7 | -2 | -7 | 4
COc1ccc(-c2noc(-c3ccc4c(c3)OCO4)n2)cc1 | -2 | -1 | -2 | -3 | 0
Cc1ccc(C(=S)N2CCN(Cc3ccccc3)CC2)cc1 | 1 | 3 | -2 | 2 | 22*
O=C(O)c1cccc(CN2C(=O)c3ccccc3C2=O)c1 | -8 | -1 | 1 | -13 | -1
O=C(NC1CCCC1)C(c1ccccn1)N(C(=O)c1csnn1)c1ccccc1Br (stereo not given) | -8 | -5 | 2 | -15 | -1
CCN(CC)CCN(C(=O)c1ccc2ncsc2c1)c1nc2cc3c(cc2s1)OCO3 | -1 | 1 | 15 | -2 | 53*
SMILES | ABHD4 inh | SIAE primary | HTRA1 inhibitor | TCR-CD3 inh | PRMT1 inh
Cc1nnc(SCC2=C(C(=O)O)N3C(=O)[C@@H](NC(=O)Cn4cnnn4)[C@H]3SC2)s1 | -1 | 0 | 3 | 1 | 16
C/C(CC(=O)Nc1c(C)cc(C)cc1C)=N\NC(=O)c1cnccn1 | 2 | -1 | 3 | -5 | -2
CCC1=C/C(=C/c2sc3ccccc3[n+]2CC)CC(C)(C)C1 | 11 | 0 | nt | -5 | 37*
COCCCNc1oc(COc2ccc(Cl)cc2Cl)nc1C#N | -7 | 17* | 2 | 0 | -4
CCOc1ccc(/C=N/Nc2nc(C)cs2)c(O)c1 | 4 | 3 | 17 | 2 | 21*
N#CC(C#N)=C(N)/C(C#N)=C/c1cc(O)c(O)c(O)c1 | 33* | -14 | 19 | 6 | 20
CC(C)CC1NC(=O)N(CC(=O)N2c3ccccc3NC(=O)C2(C)C)C1=O (stereo not given) | 2 | 20* | -2 | 0 | 1
COC(=O)C(NNc1ccc(F)cc1)(NC(=O)c1ccccc1)C(F)(F)F (stereo not given) | 4 | -1 | -4 | 2 | 1
O=C(CSC1=NCCS1)Nc1ccnc2ccccc12 | -5 | 7 | -1 | 5 | 23*
CN(c1ccc(OCC(=O)OCC(=O)Nc2ccccc2)cc1)S(=O)(=O)c1ccc(F)cc1 | 2 | -5 | -14 | 0 | 2
CCOC(=O)c1sc(NN=C(C(=O)OC)C(=O)OC)c(C(=O)OCC)c1C | 2 | 4 | -7 | -3 | -3
O=C1OC(c2cccs2)Sc2ccccc21 (stereo not given) | 3 | 3 | nt | 2 | 25*
COc1cc(/C=C2\SC(c3ccc(C)cc3)=NC2=O)ccc1O | -1 | -5 | 23 | -10 | 29*
COC(=O)CC1C(=O)NCCN1C(=O)c1ccccc1 (stereo not given) | 0 | 2 | -3 | 3 | -4
COc1ccc(O)c(/C=N/c2sc(C)c(C)c2C#N)c1 | 1 | 7 | 5 | 7 | 24*
COc1cccc(CNc2nc3cc(-c4ccccc4C)sc3c(=O)n2C)c1 | -46 | -31 | nt | 0 | 0
COc1ccccc1C(=O)Nc1ccc(S(=O)(=O)Nc2cc(C)on2)cc1 | 0 | 27* | 0 | 2 | -4
CC(=O)CC[C@H]1CC[C@]2(CCCN(C(=O)c3ccco3)C2)O1 | 1 | -1 | nt | nt | -3
O=C(N/N=C/c1ccc([N+](=O)[O-])cc1)c1cccs1 | 0 | -6 | nt | -4 | -1
N#Cc1cccc(NC(=O)O[C@@H]2CC[C@@]34CCCN3C(=O)CCC[C@H]4C2)c1 | -3 | -8 | nt | nt | 1
CC(=O)NC1C(=O)N=C(SC(C)C(=O)Nc2cccc(Cl)c2)NC1=O (stereo not given) | 1 | -7 | 5 | 5 | 22*
O=C1Nc2c(Cl)cc(Cl)cc2C12Nc1ccccc1S2 (stereo not given) | 11 | 12 | nt | 5 | 23*
N=c1c(C(=O)NC2CCCCC2)cc2c(=O)n3ccccc3nc2n1CCc1ccccc1 | 0 | 92* | 1 | 3 | -1
